High-throughput results from PubChem.
CHOP inh – inhibitors of CHOP promoter induction, primary screen, cell-based, unfolded protein response, luciferase reporter; CHO-K1 CHOP-promoter luciferase, tunicamycin-induced, 15-18 h; AID 2732, 2010; 3.8% of 220,000 active; inhibition, % at 10 µM;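 active = compounds that reduced the stress-induced luciferase reporter signal by more than about 70% of percent inhibition, limit read from the data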
Wee1 stabilizer – Wee1 degradation inhibitors, primary screen, cell-based, HeLa, Wee1K328M-luciferase, luminescence; Wee1-like protein kinase (Homo sapiens), P30291; HeLa Luc-Wee1K328M stability; 100% = proteasome inhibitor MG132 effect; reporter increase, % at 5 µM; 1.2% of 220,000 active;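 active = activation above the mean of all tested compounds plus 3 SD, set per screening run, cut at about 8.8% in these data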;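 note: cells exposed to compound for 20 h before luminescence read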
Target sequence (P30291 whole entry K328M): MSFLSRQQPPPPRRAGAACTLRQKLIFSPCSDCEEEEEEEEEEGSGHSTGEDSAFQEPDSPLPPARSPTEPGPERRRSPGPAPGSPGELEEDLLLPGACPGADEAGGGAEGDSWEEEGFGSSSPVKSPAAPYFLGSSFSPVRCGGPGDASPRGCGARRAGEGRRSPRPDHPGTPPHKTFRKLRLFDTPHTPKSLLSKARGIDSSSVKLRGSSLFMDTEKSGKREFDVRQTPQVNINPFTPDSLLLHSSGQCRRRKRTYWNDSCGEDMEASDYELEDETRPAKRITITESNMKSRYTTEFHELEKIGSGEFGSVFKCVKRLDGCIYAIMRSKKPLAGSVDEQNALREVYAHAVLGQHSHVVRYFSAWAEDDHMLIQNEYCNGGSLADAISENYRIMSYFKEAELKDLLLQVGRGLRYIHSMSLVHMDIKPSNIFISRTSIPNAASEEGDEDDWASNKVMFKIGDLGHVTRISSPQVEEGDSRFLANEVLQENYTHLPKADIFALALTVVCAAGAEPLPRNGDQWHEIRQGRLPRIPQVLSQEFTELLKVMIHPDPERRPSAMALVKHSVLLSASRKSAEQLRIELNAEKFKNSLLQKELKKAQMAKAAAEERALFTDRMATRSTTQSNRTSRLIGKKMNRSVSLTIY
Rad51 HR inh – human RAD51 strand exchange inhibitors, primary screen, biochemical, fluorescence; DNA repair protein RAD51 homolog 1 (Homo sapiens), Q06609; hRad51 DNA strand exchange, fluorescence dequenching; inhibition, % at 10 µM; 0.085% of 200,000 active; AID 1385, 2008;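 active = inhibition above 40% at the single screening dose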
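Material: human Rad51–ssDNA filaments; Probe or stimulus: labelled 47-mer dsDNA for strand exchange; Doses: single 10 µM dose; Incubation: 37 °C 15-min filament assembly, 30-min compound preincubation, 15-min exchange; Technique: FRET fluorescence dequenching, excitation 485 nm, emission 520 nm; Measure: Fluorescence-based percent inhibition, control- and blank-normalised; Benchmarks: plate control and blank wells.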
Arbovirus inh – antivirals against arbovirus infection, primary screen, cell-based, full library, 10K replicate subset; arbovirus infection cell-based antiviral screen; inhibition, % at 10 µM; 0.37% of 200,000 active; AID 1251, 2008; in the data active = inhibition above about 30%
Lmaj promast – Leishmania major promastigote growth inhibition, primary screen. Leishmania major promastigotes, resazurin fluorescence viability. inhibition, % at 10 µM. 9% of 200,000 active. AID 1063, 2008;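 note: promastigotes grown with compound for 44 hours at 28 °C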
PKD1 inh – inhibitors of human PKD1 kinase, biochemical, fluorescence polarization; inhibition, % (no concentration beside the values); AID 797, 2007; PKD1 kinase fluorescence polarization assay; 0.056% of 200,000 active
Of the large screens only hits and unclear results are named; the others gave an inactive call. Rows were chosen to be rich in hits. Some 12% of all compounds tested hit in one or more screens of this group. Cut-off read from the data, not from the text of the source, unless noted: active = inhibition above about 50%; inactive = the rest.

COc1cccc(CNCCO)c1OCc1ccccc1Cl	none
O=C(O)c1ccccc1S	Wee1 stabilizer 12 (no result: Rad51 HR inh)
CCCN(CCC)CC(O)CN(c1cc([N+](=O)[O-])ccc1OC)S(=O)(=O)c1ccccc1 (stereo not drawn)	Lmaj promast 63 (no result: Rad51 HR inh)
Cc1ccc2cc(C#N)c(NCCNC(=S)NCCCN(C)C)nc2c1C	Lmaj promast 100.5
CC(=O)c1ccc(N2CCN(c3ccc(S(=O)(=O)NCCN(C)C)cc3[N+](=O)[O-])CC2)cc1	none (no result: Rad51 HR inh, Arbovirus inh, Lmaj promast, PKD1 inh)
O=C(NCCCN1CCOCC1)c1ccc(-n2nc(C(F)(F)F)cc2-c2cccs2)cc1	CHOP inh 76
CCOC(=O)C1=C(C)N=c2s/c(=C\c3ccncc3)c(=O)n2C1c1ccc2c(c1)OCO2 (stereo not drawn)	Lmaj promast 99
CC1CC(C)CN(CCOc2cccc(Cl)c2Cl)C1 (stereo not drawn)	CHOP inh 73, Lmaj promast 91
CCn1cc(C(=O)O)c(=O)c2cc(F)c(N/N=C/c3ccccc3[N+](=O)[O-])cc21	CHOP inh 78, Lmaj promast 78
CCS(=O)(=O)N1Cc2ccccc2CC1C(=O)Nc1nnc(SCc2c(Cl)cccc2Cl)s1 (stereo not drawn)	Lmaj promast 81.0
CC(C)OC(=O)c1cccc(NC(=O)CSc2nnc(N)s2)c1	none
COC(=O)CNC(=O)Cn1nc(C)c([N+](=O)[O-])c1C	none
Cc1nc(-c2ccc3c(c2)OCO3)cs1	none
CCOC(=O)Cc1csc(/N=C/c2c(O)n(-c3ccccc3C(F)(F)F)c(=O)c3ccccc23)n1	none
COc1ccc2c(C)cc3n[nH]c(=S)n3c2c1	none (no result: Arbovirus inh, Lmaj promast, PKD1 inh)
Cc1cc[n+]2n1CC(O)C2 (stereo not drawn)	none (no result: Arbovirus inh, Lmaj promast, PKD1 inh)
CC(CSc1nc2ccccc2s1)Cn1c(N2CCCC2)nc2c1c(=O)[nH]c(=O)n2C (stereo not drawn)	Lmaj promast 52.5
CC(C)c1ccc(C(=O)NC(=S)Nc2ccc3[nH]c(=O)[nH]c3c2)cc1	none (no result: Arbovirus inh, Lmaj promast, PKD1 inh)
CCOCCCNC(=O)c1ccc(Cn2c(=O)[nH]c3ccsc3c2=O)cc1	none
O=C(COC(=O)c1ccccc1Cl)NC(=O)NCc1ccccc1	Lmaj promast 82.7
N#Cc1ccc(C(=O)Nc2cc(S(=O)(=O)N3CCCC3)ccc2OCC(F)(F)F)cc1	Lmaj promast 59
O=C(Nc1ccc2c(c1)C(=O)N(CC1CCCO1)C2=O)c1ccc(Cl)c(Cl)c1 (stereo not drawn)	CHOP inh 91.0 (no result: Rad51 HR inh)
CC1CN(C2CCN(S(=O)(=O)c3ccc4ccccc4c3)CC2)CC(C)O1 (stereo not drawn)	Lmaj promast 94
CCn1c(SCC(=O)OC(C)C)nnc1-c1ccccc1OC	none
Cc1conc1NC(c1cccs1)c1ccc2cccnc2c1O (stereo not drawn)	Lmaj promast 99 (no result: CHOP inh)
O=C(NCc1ccccc1)C12CN(Cc3ccccc3)CC1C(c1cccc([N+](=O)[O-])c1)=NO2 (stereo not drawn)	none
CCN(CC)CCNC(=O)c1ccc(CS(=O)(=O)c2ccc(Br)cc2)o1	Lmaj promast 78
Oc1ccc(/C=N/N2CCN(C3c4ccccc4-c4ccccc43)CC2)cc1O	CHOP inh 91 (no result: Rad51 HR inh, Arbovirus inh, Lmaj promast, PKD1 inh)
CN(C)S(=O)(=O)N1CCCC(C(=O)c2ccc(C(F)(F)F)cc2)C1 (stereo not drawn)	none
N/C(CSc1ccc(Cl)cc1)=N\NC(=O)c1ccncc1	none
COc1ccc(-c2nc(CCNS(=O)(=O)c3ccc4c(c3)OCCO4)cs2)cc1	none
Cc1nn(-c2ccccc2)nc1CNC(=O)C1CCC1	none (no result: Arbovirus inh, Lmaj promast, PKD1 inh)
Clc1cnc(N/N=C/c2cccs2)c(Cl)c1	none
CCC(=O)NCc1cc(-c2nn(C)c(=O)c3ccccc23)ccc1C	none
Cc1cccc(-n2ccnc2CN2CCC(CO)(Cc3ccccc3)CC2)c1	none (no result: Arbovirus inh, Lmaj promast, PKD1 inh)
O=C(c1ccc(Cl)cc1)N1CCC(O)(CSc2ccccc2)CC1	none
CCOC(=O)C1(CCCc2ccccc2)CCN(C(=O)COC)CC1	none (no result: Arbovirus inh, Lmaj promast, PKD1 inh)
C/C(=N\NC(=O)CN(c1ccccc1Br)S(C)(=O)=O)c1ccc2c(c1)OCCO2	Lmaj promast 51
NC(=O)CSc1ncc(-c2ccc([N+](=O)[O-])cc2)[nH]1	none
Cc1ccc(C)c(C(=O)COC(=O)c2cccc(N3C(=O)c4c(C)nc5ccccc5c4C3=O)c2)c1	Wee1 stabilizer 9.0
CN(C)c1ccc(P(=O)(OCc2ccccc2)C(O)c2ccccc2)cc1 (stereo not drawn)	none (no result: Arbovirus inh, Lmaj promast, PKD1 inh)
O=S(=O)(c1ccc(Cl)cc1)N1CCC(N2CCCCCC2)CC1	Lmaj promast 97
COc1cc(/C=C/C(=O)Nc2nnc(CC(C)C)s2)cc(OC)c1OC	CHOP inh 90, Lmaj promast 59
Cc1ccc(NC(=O)/C(=C\c2cccs2)NC(=O)c2ccccc2)cc1	Lmaj promast 83.3
OCCC1CN(Cc2ccc3c(c2)CCO3)CCN1C1CCCC1 (stereo not drawn)	none
O=C1c2oc3ccccc3c(=O)c2C(c2ccc(O)cc2)N1c1nccs1 (stereo not drawn)	none
CC(C)N(CCO)C(=O)C(c1ccccc1)c1ccccc1	Wee1 stabilizer 11
CS(=O)(=O)N(CC(=O)Nc1ccc(S(=O)(=O)N2CCCC2)cc1)c1ccccc1	none
COc1ccc(C(=O)/C=C/C(=O)N(Cc2ccc3c(c2)OCO3)C(C(=O)NC2CCCCC2)c2ccncc2)c(O)c1 (stereo not drawn)	Lmaj promast 55 (no result: Rad51 HR inh)
Cc1cccc(C)c1NC(=O)CN(C)C(=O)/C=C/c1cccs1	Lmaj promast 52
COc1cc(OC)c(OC)cc1CN1CCN(Cc2ccc(SC)cc2)CC1	Lmaj promast 95
N#C/C(N)=C(/C#N)N=Cc1cccc(Cl)c1	none (no result: Arbovirus inh, Lmaj promast, PKD1 inh)
CCN(CC)CC#CCC(OC)(c1ccccc1)c1ccccc1	Lmaj promast 54.6
CCOc1cc(C(=O)Nc2cccc3ncccc23)cc(OCC)c1OCC	none
CCN(C(=O)CSc1nc2ccccc2c(=O)n1C(C)COC)C1CCS(=O)(=O)C1 (stereo not drawn)	none
CCOC(=O)C1(Cc2ccccc2)CCN(Cc2ccc(C)s2)CC1	CHOP inh 90
CCCCOc1ccc(OCCCN2CCOCC2)cc1	Lmaj promast 99.8
OC1(c2ccc(Cl)cc2)CCN(Cc2c[nH]c3ccccc23)CC1	none (no result: Wee1 stabilizer, Arbovirus inh, Lmaj promast, PKD1 inh)
Cc1c(C(=O)C(=O)NCc2cccs2)c2ccccc2n1C	none (no result: Rad51 HR inh)
O=C(NCc1ccccc1Cl)NCc1ccccc1Cl	none (no result: Arbovirus inh, Lmaj promast, PKD1 inh)
Nc1nc(SCC(=O)NC2CCCCCC2)[nH]c(=O)c1-c1ccccc1	none
